ChEMBL document CHEMBL1123589, “Phenylpiperazine-based radiopharmaceuticals for brain imaging. 3. Synthesis and evaluation of radioiodinated 1-alkyl-4-phenylpiperazines” (J Med Chem, 1987)

What was measured:
Conditions in all cases: in vivo
Rattus norvegicus [1] = experiment: The biodistribution of the [125I]-labeled compound in rats after intravenous injection was evaluated in adrenal at 4.00 hrs; value ranges from 0.11-0.13 (ID.kg/g); assay type: ADME, organism-based
Procedure, shortened: (§1)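 Male Sprague-Dawley rats (250–300 g) under ether anesthesia were given an iv injection of no-carrier-added 125I-labelled agent (10–15 μCi in 0.1 mL saline). The agent was iodinated with chloramine-T in acetate buffer and purified by C-18 HPLC. Groups of N = 3 were killed at 0.25, 1 and 4 h. Blood and tissues were weighed and γ-counted. Values are % ID·kg/g, mean (range).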

Rattus norvegicus [2] = experiment: The biodistribution of the [125I]-labeled compound in rats after intravenous injection was evaluated in lung at 1.00 hrs (ID.kg/g); assay type: ADME, organism-based
Procedure, shortened: (§2)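 Male Sprague-Dawley rats (250–300 g), under ether anesthesia, given 10–15 μCi of the NCA ¹²⁵I-labeled agent iv in 0.1 mL saline. Groups of N = 3 were killed at 0.25, 1 or 4 h. Blood and tissues were removed, weighed and counted in a γ-well scintillation counter. Values are mean % ID·kg/g (range).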

Rattus norvegicus [3] = experiment: The biodistribution of the [125I]-labeled compound in rats after intravenous injection was evaluated in blood at 0.25 hrs (ID.kg/g); assay type: ADME, organism-based; procedure, shortened: as §1
Rattus norvegicus [4] = experiment: The biodistribution of the [125I]-labeled compound in rats after intravenous injection was evaluated in brain at 0.25 hrs; value ranges from 0.19-0.26 (ID.kg/g); assay type: ADME, organism-based
Rattus norvegicus [5] = experiment: The biodistribution of the [125I]-labeled compound in rats after intravenous injection was evaluated in kidney at 0.25 hr; value ranges from 0.31-0.38 (ID.kg/g); assay type: ADME, organism-based; procedure, shortened: as §2
Rattus norvegicus [6] = experiment: The biodistribution of the [125I]-labeled compound in rats after intravenous injection was evaluated in muscle at 1.00 hrs; value ranges from 0.03-0.05 (ID.kg/g); assay type: ADME, organism-based, Muscle tissue
Procedure, shortened: (§3)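 Male Sprague-Dawley rats (250–300 g) under ether anesthesia given iv 0.1 mL saline containing 10–15 μCi of NCA ¹²⁵I-labeled agent (chloramine-T iodination, HPLC-purified). Groups of 3 killed at 0.25, 1 and 4 h. Blood and tissues excised, weighed and γ-counted. Values are mean (range) of % injected dose × body mass (kg) per gram of tissue.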

Rattus norvegicus [7] = experiment: The biodistribution of the [125I]-labeled compound in rats after intravenous injection was evaluated in heart at 1.00 hrs; value ranges from 0.11-0.13 (ID.kg/g); assay type: ADME, organism-based; procedure, shortened: as §1
Rattus norvegicus [8] = experiment: The biodistribution of the [125I]-labeled compound in rats after intravenous injection was evaluated in liver at 0.25 hr; value ranges from 0.24-0.40 (ID.kg/g); assay type: ADME, organism-based; procedure, shortened: as §2
Rattus norvegicus [9] = experiment: The biodistribution of the [125I]-labeled compound in rats after intravenous injection was evaluated in heart at 0.25 hrs; value ranges from 0.10-0.11 (ID.kg/g); assay type: ADME, organism-based; procedure, shortened: as §1
Rattus norvegicus [10] = experiment: The biodistribution of the [125I]-labeled compound in rats after intravenous injection was evaluated in brain at 4.00 hrs (ID.kg/g); assay type: ADME, organism-based; procedure, shortened: as §1
Rattus norvegicus [11] = experiment: The biodistribution of the [125I]-labeled compound in rats after intravenous injection was evaluated in muscle at 0.25 hrs; value ranges from 0.06-0.07 (ID.kg/g); assay type: ADME, organism-based, Muscle tissue; procedure, shortened: as §3
Rattus norvegicus [12] = experiment: The biodistribution of the [125I]-labeled compound in rats after intravenous injection was evaluated in kidney at 4.00 hrs; value ranges from 0.14-0.21 (ID.kg/g); assay type: ADME, organism-based; procedure, shortened: as §2
Rattus norvegicus [13] = experiment: The biodistribution of the [125I]-labeled compound in rats after intravenous injection was evaluated in fat at 4.00 hrs; value ranges from 0.06-0.07 (ID.kg/g); assay type: ADME, organism-based, Adipose tissue; procedure, shortened: as §1
Rattus norvegicus [14] = experiment: The biodistribution of the [125I]-labeled compound in rats after intravenous injection was evaluated in blood at 4.00 hrs (ID.kg/g); assay type: ADME, organism-based; procedure, shortened: as §1
Rattus norvegicus [15] = experiment: The biodistribution of the [125I]-labeled compound in rats after intravenous injection was evaluated in liver at 4.00 hrs; value ranges from 0.19-0.21 (ID.kg/g); assay type: ADME, organism-based; procedure, shortened: as §2
Rattus norvegicus [16] = experiment: The biodistribution of the [125I]-labeled compound in rats after intravenous injection was evaluated in thyroid at 4.00 hrs; value ranges from 2.48-3.53 (ID.kg/g); assay type: ADME, organism-based, Thyroid gland; procedure, shortened: as §3
Rattus norvegicus [17] = experiment: The biodistribution of the [125I]-labeled compound in rats after intravenous injection was evaluated in blood at 1.00 hrs (ID.kg/g); assay type: ADME, organism-based; procedure, shortened: as §1
Rattus norvegicus [18] = experiment: The biodistribution of the [125I]-labeled compound in rats after intravenous injection was evaluated in lung at 4.00 hrs (ID.kg/g); assay type: ADME, organism-based; procedure, shortened: as §2
Rattus norvegicus [19] = experiment: The biodistribution of the [125I]-labeled compound in rats after intravenous injection was evaluated in muscle at 4.00 hrs (ID.kg/g); assay type: ADME, organism-based, Muscle tissue; procedure, shortened: as §3
Rattus norvegicus [20] = experiment: The biodistribution of the [125I]-labeled compound in rats after intravenous injection was evaluated in lung at 0.25 hrs (ID.kg/g); assay type: ADME, organism-based; procedure, shortened: as §2
Rattus norvegicus [21] = experiment: The biodistribution of the [125I]-labeled compound in rats after intravenous injection was evaluated in adrenal at 0.25 hrs; value ranges from 0.22-0.37 (ID.kg/g); assay type: ADME, organism-based; procedure, shortened: as §1
Rattus norvegicus [22] = experiment: The biodistribution of the [125I]-labeled compound in rats after intravenous injection was evaluated in thyroid at 1.00 hrs value ranges from 2.04-2.76( ID.kg/g); assay type: ADME, organism-based, Thyroid gland; procedure, shortened: as §3
Rattus norvegicus [23] = experiment: The biodistribution of the [125I]-labeled compound in rats after intravenous injection was evaluated in brain at 1.00 hrs; (ID.kg/g); assay type: ADME, organism-based; procedure, shortened: as §1
Rattus norvegicus [24] = experiment: The biodistribution of the [125I]-labeled compound in rats after intravenous injection was evaluated in kidney at 1.00 hrs; value ranges from 0.28-0.33 (ID.kg/g); assay type: ADME, organism-based; procedure, shortened: as §2
Rattus norvegicus [25] = experiment: The biodistribution of the [125I]-labeled compound in rats after intravenous injection was evaluated in fat at 1.00 hrs; value ranges from 0.08-0.12 (ID.kg/g); assay type: ADME, organism-based, Adipose tissue; procedure, shortened: as §1
Rattus norvegicus [26] = experiment: The biodistribution of the [125I]-labeled compound in rats after intravenous injection was evaluated in liver at 1.00 hrs; value ranges from 0.27-0.47 (ID.kg/g); assay type: ADME, organism-based; procedure, shortened: as §2
Rattus norvegicus [27] = experiment: The biodistribution of the [125I]-labeled compound in rats after intravenous injection was evaluated in fat at 0.25 hr; value ranges from 0.07-0.09 (ID.kg/g); assay type: ADME, organism-based, Adipose tissue; procedure, shortened: as §1
Rattus norvegicus [28] = experiment: The biodistribution of the [125I]-labeled compound in rats after intravenous injection was evaluated in heart at 4.00 hrs; value ranges from 0.12-0.14 (ID.kg/g); assay type: ADME, organism-based; procedure, shortened: as §2
Rattus norvegicus [29] = experiment: The biodistribution of the [125I]-labeled compound in rats after intravenous injection was evaluated in thyroid at 0.25 hrs (ID.kg/g); assay type: ADME, organism-based, Thyroid gland; procedure, shortened: as §3
Rattus norvegicus [30] = experiment: The biodistribution of the [125I]-labeled compound in rats after intravenous injection was evaluated in adrenal at 1.00 hrs; value ranges from 0.12-0.19 (ID.kg/g); assay type: ADME, organism-based; procedure, shortened: as §1

Q: Which Biodistribution (Rattus norvegicus [1]) does the source give for `CN1CCN(c2ccc(I)cc2)CC1` here?
A: 0.13%

Q: And the Biodistribution (Rattus norvegicus [2])?
A: 0.2%

Q: And the Biodistribution (Rattus norvegicus [3])?
A: 0.04 % ID·kg/g

Q: What about the Biodistribution (Rattus norvegicus [4]) of the same compound?
A: 0.26%

Q: And the Biodistribution (Rattus norvegicus [5])?
A: 0.38%

Q: What about the Biodistribution (Rattus norvegicus [6]) of the same compound?
A: 0.05%

Q: What about the Biodistribution (Rattus norvegicus [7]) of the same compound?
A: 0.13%

Q: What about the Biodistribution (Rattus norvegicus [8]) of the same compound?
A: 0.4%

Q: And the Biodistribution (Rattus norvegicus [9])?
A: 0.11%

Q: What about the Biodistribution (Rattus norvegicus [10]) of the same compound?
A: 0.05%

Q: What about the Biodistribution (Rattus norvegicus [11]) of the same compound?
A: 0.07%

Q: And the Biodistribution (Rattus norvegicus [12])?
A: 0.21%

Q: And the Biodistribution (Rattus norvegicus [13])?
A: 0.07%

Q: And the Biodistribution (Rattus norvegicus [14])?
A: 0.02 % ID·kg/g

Q: And the Biodistribution (Rattus norvegicus [15])?
A: 0.21%

Q: What about the Biodistribution (Rattus norvegicus [16]) of the same compound?
A: 3.53%

Q: What about the Biodistribution (Rattus norvegicus [17]) of the same compound?
A: 0.04%

Q: What about the Biodistribution (Rattus norvegicus [18]) of the same compound?
A: 0.09%

Q: What about the Biodistribution (Rattus norvegicus [19]) of the same compound?
A: 0.02 %ID·kg/g

Q: And the Biodistribution (Rattus norvegicus [20])?
A: 0.22%

Q: What about the Biodistribution (Rattus norvegicus [21]) of the same compound?
A: 0.37%

Q: And the Biodistribution (Rattus norvegicus [22])?
A: 2.76%

Q: And the Biodistribution (Rattus norvegicus [23])?
A: 0.05%

Q: What about the Biodistribution (Rattus norvegicus [24]) of the same compound?
A: 0.33%

Q: And the Biodistribution (Rattus norvegicus [25])?
A: 0.12%

Q: What about the Biodistribution (Rattus norvegicus [26]) of the same compound?
A: 47%

Q: What about the Biodistribution (Rattus norvegicus [27]) of the same compound?
A: 0.09%

Q: What about the Biodistribution (Rattus norvegicus [28]) of the same compound?
A: 0.14%

Q: What about the Biodistribution (Rattus norvegicus [29]) of the same compound?
A: 0.96%

Q: And the Biodistribution (Rattus norvegicus [30])?
A: 0.19%
